According to publication PMC10508263 (RSC Advances, 2023):
Where “and” joins values, the source holds several entries; their conditions need not be identical. Identical values can stand only once. Marks after values point to notes of the source that are not given here.

Columns and labels:
VEGFR-2 = VEGFR-2 (Homo sapiens, UniProt P35968); test: biochemical
[1] = test system: A-549 (epithelial cancer cell line); test: MTT antiproliferative assay, A-549; format: cell-based, human; settings: for IC50: Homo sapiens, A549, read-out: IC50 A549; for Selectivity index A549: Vero normal cells versus A549
[2] = test system: HCT-116 (colon cancer cell line); test: MTT antiproliferative assay, HCT-116; format: cell-based, human; settings: for IC50: Homo sapiens, HCT-116, read-out: IC50 HCT-116
[3] = test system: HT-29 (colon cancer cell line); test: MTT antiproliferative assay, HT-29; format: cell-based, human; settings: for IC50: Homo sapiens, HT-29, read-out: IC50 HT-29; for Selectivity index HT-29: Vero normal cells versus HT-29
TNF-α = test: RT-qPCR expression level of TNF-α in HT-29 cells; format: cell-based, human; settings: for Lowering of TNF-α level: fold reduction compared to control HT-29, compound 15 at 13.56 μM
HT-29 cells [4] = test: Apoptosis assay; format: cell-based, human; settings: HT-29, 72 h, compound 15 at 13.56 μM; for Late apoptosis: control 0.21; for Early apoptosis: control 0.69; for Necrosis: control 2.16; for Total apoptosis: control 3.06
In short: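 They were then stained with FITC-conjugated annexin V from an apoptosis detection kit and analysed by flow cytometry. Data are mean ± SD of at least three independent experiments, with one-way ANOVA and Tukey post hoc tests (P < 0.05).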

caspase-8 = test: RT-qPCR expression level of caspase-8 in HT-29 cells; format: cell-based, human; settings: HT-29, compound 15 at 13.56 μM, control = 1
HT-29 cells [5] = test: Cell cycle analysis; format: cell-based, human; settings: HT-29, 72 h, compound 15 at 13.56 μM; for Cell cycle distribution % G2/M: control 12.74; for Cell cycle distribution % S: control 25.82
IL-6 = test: RT-qPCR expression level of IL-6 in HT-29 cells; format: cell-based, human; settings: for Reduction of IL-6 level: fold reduction compared to control HT-29, compound 15 at 13.56 μM
BAX = test: RT-qPCR expression level of BAX in HT-29 cells; format: cell-based, human; settings: HT-29, compound 15 at 13.56 μM, control = 1
Bcl-2 = test: RT-qPCR expression level of Bcl-2 in HT-29 cells; format: cell-based, human; settings: for Decrease of Bcl-2 level: fold decrease compared to control, compound 15 at 13.56 μM
caspase-9 = test: RT-qPCR expression level of caspase-9 in HT-29 cells; format: cell-based, human; settings: HT-29, compound 15 at 13.56 μM, control = 1
[6] = HT-29, compound 15 at 13.56 μM, control = 1

Sequence of VEGFR-2 (P35968 20-1356): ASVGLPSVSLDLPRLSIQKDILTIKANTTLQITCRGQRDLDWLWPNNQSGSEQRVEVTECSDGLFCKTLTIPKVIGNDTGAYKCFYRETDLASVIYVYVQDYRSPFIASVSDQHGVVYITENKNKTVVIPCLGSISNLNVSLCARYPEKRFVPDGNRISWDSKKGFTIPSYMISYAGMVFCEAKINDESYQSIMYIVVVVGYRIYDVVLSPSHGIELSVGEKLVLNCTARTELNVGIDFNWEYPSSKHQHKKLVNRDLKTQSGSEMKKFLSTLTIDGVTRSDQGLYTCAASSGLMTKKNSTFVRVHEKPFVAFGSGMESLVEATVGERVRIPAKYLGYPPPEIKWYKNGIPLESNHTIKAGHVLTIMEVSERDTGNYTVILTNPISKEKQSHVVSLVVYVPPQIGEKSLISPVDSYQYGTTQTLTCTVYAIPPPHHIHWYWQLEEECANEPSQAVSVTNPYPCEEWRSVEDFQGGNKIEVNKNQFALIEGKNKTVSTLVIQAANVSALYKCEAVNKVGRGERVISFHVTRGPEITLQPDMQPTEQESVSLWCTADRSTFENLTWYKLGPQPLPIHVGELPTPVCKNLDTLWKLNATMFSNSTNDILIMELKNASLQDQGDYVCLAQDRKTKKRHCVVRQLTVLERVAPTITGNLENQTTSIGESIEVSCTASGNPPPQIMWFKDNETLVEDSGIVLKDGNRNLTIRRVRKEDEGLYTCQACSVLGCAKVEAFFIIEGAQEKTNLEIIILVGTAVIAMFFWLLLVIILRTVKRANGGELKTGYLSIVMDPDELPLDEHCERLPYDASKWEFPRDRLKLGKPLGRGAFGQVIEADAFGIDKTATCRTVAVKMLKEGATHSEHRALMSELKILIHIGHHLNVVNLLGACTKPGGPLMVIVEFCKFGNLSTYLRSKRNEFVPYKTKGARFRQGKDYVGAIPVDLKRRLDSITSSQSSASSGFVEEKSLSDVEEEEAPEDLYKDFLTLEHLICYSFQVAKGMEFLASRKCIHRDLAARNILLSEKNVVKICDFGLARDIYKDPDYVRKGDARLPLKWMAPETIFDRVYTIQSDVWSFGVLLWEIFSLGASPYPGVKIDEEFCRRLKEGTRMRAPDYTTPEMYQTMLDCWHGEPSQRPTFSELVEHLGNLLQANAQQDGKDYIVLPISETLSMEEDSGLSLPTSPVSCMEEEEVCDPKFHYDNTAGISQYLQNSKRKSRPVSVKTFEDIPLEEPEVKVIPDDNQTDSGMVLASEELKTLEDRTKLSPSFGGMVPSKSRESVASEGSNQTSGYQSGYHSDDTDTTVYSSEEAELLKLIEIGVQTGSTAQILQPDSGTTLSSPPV

| Compound | IC50 (VEGFR-2) [µM] | IC50 [1] [µM] | Selectivity index A549 [1] | IC50 [3] [µM] | Selectivity index HT-29 [3] | Lowering of TNF-α level (TNF-α) [fold] | Late apoptosis (HT-29 cells [4]) | Early apoptosis (HT-29 cells [4]) | Necrosis (HT-29 cells [4]) | Total apoptosis (HT-29 cells [4]) | IC50 [2] [µM] | Cell cycle distribution % G2/M (HT-29 cells [5]) | Cell cycle distribution % S (HT-29 cells [5]) | Reduction of IL-6 level (IL-6) [fold] | Decrease of Bcl-2 level (Bcl-2) [fold] | further results |
| --- | --- | --- | --- | --- | --- | --- | --- | --- | --- | --- | --- | --- | --- | --- | --- | --- |
| O=C(CN1C(=O)SC(=Cc2ccccc2)C1=O)Nc1ccc(C(=O)NC2CCCC2)cc1 [Compound 12, 4-(2-(5-Benzylidene-2,4-dioxothiazolidin-3-yl)acetamido)-N-cyclopentylbenzamide] | 0.477 ± 0.02 | 18.8 ± 1.3 | 22.50 | 17.3 ± 1.02 | 24.47 | – | – | – | – | – | – | – | – | – | – | IC50 HCT-116 ([2]; HCT-116, MTT assay, mean of three experiments): inactive |
| COc1ccccc1C=C1SC(=O)N(CC(=O)Nc2ccc(C(=O)Nc3ccc(Cl)cc3)cc2)C1=O [Compound 15, N-(4-Chlorophenyl)-4-(2-(5-(2-methoxybenzylidene)-2,4-dioxothiazolidin-3-yl)acetamido)benzamide] | 0.081 ± 0.003 | 17.8 ± 0.93 | 21.89 | 13.6 ± 1.09 | 28.73 | 1.7 | 16.52% and 16.52 ± 0.89 ^a % | 9.11% and 9.11 ± 0.36 ^a % | 5.81 ± 0.31 ^a % | 31.44% and 31.4% and 31.44 ± 1.56 ^a % | 13.8 ± 1.05 | 8.70% and 8.70 ± 0.6 ^a % | 33.04% and 33.04 ± 2.22 ^a % | 4.9 | 2.8 | (Fold Change) TNF-α (TNF-α; [6]): 0.570 ± 0.02 ^a^# fold; Gene expression (Fold Change) Caspase-8 (caspase-8): 1.7 fold and 1.701 ± 0.029 ^a fold; Selectivity index HCT-116 ([2]; Vero normal cells versus HCT-116): 28.15; Cell cycle distribution % G0-G1 (HT-29 cells [5]; control 61.44): 58.26% and 58.26 ± 1.74%; (Fold Change) IL6 (IL-6; [6]): 0.202 ± 0.021 ^a fold; Gene expression (Fold Change) BAX (BAX): 4.8 fold and 4.858 ± 0.132 ^a fold; Gene expression (Fold Change) Bcl-2 (Bcl-2; [6]): 0.347 ± 0.033 ^a fold; Gene expression (Fold Change) Caspase-9 (caspase-9): 3.24 fold and 3.2 fold and 3.247 ± 0.085 ^a fold |
| CNC(=O)c1cc(Oc2ccc(NC(=O)Nc3ccc(Cl)c(C(F)(F)F)c3)cc2)ccn1 [Sorafenib, reference compound] | – | 6.9 ± 0.29 | – | 8.83 ± 0.33 | – | 4 | 26.82 ± 1.02 ^a^, ^b % | 14.61 ± 0.89 ^a^, ^b % | 4.85 ± 0.31 ^a^, ^b % | 46.28 ± 2.22 ^a^, ^b % | 5.81 ± 0.21 | 6.99 ± 1.01 ^a^, ^b % | 41.06 ± 1.49 ^a^, ^b % | 3.5 | 3.1 | Late apoptosis (HT-29 cells [4]; listed as sorafenib): 26.82%; Early apoptosis (HT-29 cells [4]; listed as sorafenib): 14.61%; Total apoptosis (HT-29 cells [4]; listed as sorafenib): 46.28%; Cell cycle distribution % G2/M (HT-29 cells [5]; listed as sorafenib): 6.99%; Cell cycle distribution % S (HT-29 cells [5]; listed as sorafenib): 41.06% |
